Test results taken from ChEMBL document CHEMBL4627266, “Design and biological evaluation of a novel type of potential multi-targeting antimicrobial sulfanilamide hybrids in combination of pyrimidine and azoles” (Bioorg Med Chem Lett, 2020).
Values after ≈ are worked out from the molar mass of the structure shown. Active and inactive are the calls of the source. The rule behind the calls is not given here.

What was measured:
Staphylococcus aureus [1] = test: Antibacterial activity against Staphylococcus aureus by two fold serial microbroth dilution method; assay type: functional
Procedure, shortened: (§1)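 Two-fold serial dilution in microdilution plates (micro broth dilution) following CLSI. Panel includes clinical drug-resistant isolates and ATCC reference strains. Clinical drugs were run as positive controls.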

Staphylococcus aureus [2] = test: Antibacterial activity against Staphylococcus aureus ATCC 25923 by two fold serial microbroth dilution method; assay type: functional; procedure, shortened: as §1
Enterococcus faecalis [3] = test: Antibacterial activity against Enterococcus faecalis by two fold serial microbroth dilution method; assay type: functional; procedure, shortened: as §1
Escherichia coli [4] = test: Antibacterial activity against Escherichia coli by two fold serial microbroth dilution method; assay type: functional; procedure, shortened: as §1
Klebsiella pneumoniae = test: Antibacterial activity against Klebsiella pneumoniae by two fold serial microbroth dilution method; assay type: functional; procedure, shortened: as §1
Staphylococcus aureus [5] = test: Antibacterial activity against Staphylococcus aureus ATCC 29213 by two fold serial microbroth dilution method; assay type: functional; procedure, shortened: as §1
Pseudomonas aeruginosa [6] = test: Antibacterial activity against Pseudomonas aeruginosa ATCC 27853 by two fold serial microbroth dilution method; assay type: functional; procedure, shortened: as §1
Acinetobacter baumannii = test: Antibacterial activity against Acinetobacter baumannii by two fold serial microbroth dilution method; assay type: functional; procedure, shortened: as §1
Staphylococcus aureus [7] = test: Antibacterial activity against methicillin-resistant Staphylococcus aureus by two fold serial microbroth dilution method; assay type: functional
Procedure, shortened: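 Two-fold serial microbroth dilution in microdilution plates, run per CLSI, with clinical antibacterial drugs as positive controls. The MRSA strain was a drug-resistant clinical isolate from infected patients. MIC (μg/mL) was read as the lowest concentration giving complete inhibition of visible bacterial growth.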

Escherichia coli [8] = test: Antibacterial activity against Escherichia coli ATCC 25922 by two fold serial microbroth dilution method; assay type: functional; procedure, shortened: as §1
Enterococcus faecalis [9] = test: Antibacterial activity against Enterococcus faecalis measured after 16 passages by microbroth dilution method; assay type: functional, organism-based
Pseudomonas aeruginosa [10] = test: Antibacterial activity against Pseudomonas aeruginosa by two fold serial microbroth dilution method; assay type: functional; procedure, shortened: as §1
Candida albicans [11] = test: Antifungal activity against Candida albicans by two fold serial microbroth dilution method; assay type: functional
Procedure, shortened: (§2)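 Antifungal MIC by two-fold serial dilution following CLSI, with a clinical drug as positive control. Panel includes clinical drug-resistant fungal isolates.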

[12] = Cytotoxicity against human A549 cells assessed as cell viability at 64 ug/ml incubated for 24 hrs by MTT assay relative to control; assay type: cell-based; settings: read-out: Activity
Procedure, shortened: (§3)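 A549 lung cancer cells and BEAS-2B normal lung epithelial cells were exposed to the compound at a range of concentrations up to 64 μg/mL for 24 h. Viability was read by colorimetric MTT cell proliferation assay. Doxorubicin at 0.5 µM served as positive control.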

DNA [13] = test: Binding affinity to Enterococcus faecalis DNA assessed as blue shift by UV-visible spectrophotometric method; assay type: nucleic-acid assay
Albumin = Albumin (Homo sapiens, UniProt P02768); test: Binding affinity to HSA by UV-visible spectrophotometric method; assay type: ADME; settings: isolated protein
[14] = Cytotoxicity against human BEAS2B cells assessed as cell viability at 64 ug/ml incubated for 24 hrs by MTT assay relative to control; assay type: cell-based; settings: BEAS-2B cells, read-out: Activity; procedure, shortened: as §3
DNA [15] = test: Binding affinity to Enterococcus faecalis DNA assessed as hyperchromic effect by UV-visible spectrophotometric method; assay type: nucleic-acid assay
DNA [16] = test: Binding affinity to Enterococcus faecalis DNA assessed as decrease in maximum absorption of DNA-NR complex at 530 nm by neutral red dye based absorption spectral assay; assay type: nucleic-acid assay
Aspergillus fumigatus = test: Antifungal activity against Aspergillus fumigatus by two fold serial microbroth dilution method; assay type: functional; procedure, shortened: as §2
DNA [17] = test: Binding affinity to Enterococcus faecalis DNA assessed as increase in absorption peak at 460 nm by neutral red dye based absorption spectral assay; assay type: nucleic-acid assay
Enterococcus faecalis [18] = test: Induction of cell membrane permeabilization in Enterococcus faecalis at 12XMIC measured after 60 mins by PI staining based fluorescence assay; assay type: organism-based
Procedure, shortened: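 E. faecalis cells were treated with the compound at 12 × MIC in the presence of propidium iodide, which enters only compromised cells and fluoresces on binding dsDNA. Fluorescence at 617 nm was followed over time, to about 120 min.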

Enterococcus faecalis [19] = test: Bactericidal activity against Enterococcus faecalis assessed as log10 reduction in CFU at MIC to 6XMIC by time kill kinetics analysis; assay type: functional
Procedure, shortened: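 E. faecalis was exposed to the compound at MIC and 6 × MIC. Viable counts (log CFU/mL) were followed over time.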

Candida tropicalis = test: Antifungal activity against Candida tropicalis by two fold serial microbroth dilution method; assay type: functional; procedure, shortened: as §2
Candida albicans [20] = test: Antifungal activity against Candida albicans ATCC 90023 by two fold serial microbroth dilution method; assay type: functional; procedure, shortened: as §2

Albumin, sequence (P02768 whole entry): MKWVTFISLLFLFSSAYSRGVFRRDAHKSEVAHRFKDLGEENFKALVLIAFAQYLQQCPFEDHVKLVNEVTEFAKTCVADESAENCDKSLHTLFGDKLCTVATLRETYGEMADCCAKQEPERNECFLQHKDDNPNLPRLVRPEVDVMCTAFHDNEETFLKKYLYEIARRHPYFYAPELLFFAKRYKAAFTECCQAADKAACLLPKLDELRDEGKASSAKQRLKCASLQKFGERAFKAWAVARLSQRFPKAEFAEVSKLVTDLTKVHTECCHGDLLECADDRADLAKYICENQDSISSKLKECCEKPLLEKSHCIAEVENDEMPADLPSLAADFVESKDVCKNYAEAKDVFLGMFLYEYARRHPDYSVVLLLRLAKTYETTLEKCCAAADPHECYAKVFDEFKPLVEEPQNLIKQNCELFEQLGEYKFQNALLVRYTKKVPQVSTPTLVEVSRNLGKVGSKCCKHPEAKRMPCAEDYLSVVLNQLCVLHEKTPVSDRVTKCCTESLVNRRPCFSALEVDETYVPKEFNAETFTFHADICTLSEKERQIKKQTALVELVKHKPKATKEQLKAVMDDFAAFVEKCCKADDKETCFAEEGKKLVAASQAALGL

SMILES	MIC (Staphylococcus aureus [1]) [µg/mL]	MIC (Staphylococcus aureus [2]) [µg/mL]	MIC (Enterococcus faecalis [3]) [µg/mL]	MIC (Escherichia coli [4]) [µg/mL]	MIC (Klebsiella pneumoniae) [µg/mL]	MIC (Staphylococcus aureus [5]) [µg/mL]	MIC (Pseudomonas aeruginosa [6]) [µg/mL]	MIC (Acinetobacter baumannii) [µg/mL]	MIC (Staphylococcus aureus [7]) [µg/mL]	MIC (Escherichia coli [8]) [µg/mL]	MIC (Pseudomonas aeruginosa [10]) [µg/mL]	further results
CCn1cc(C(=O)O)c(=O)c2cc(F)c(N3CCNCC3)cc21 [NORFLOXACIN]	0.5 (≈ 1.57 µM)	1 (≈ 3.13 µM)	4 (≈ 12.5 µM)	16 (≈ 50.1 µM)	4 (≈ 12.5 µM)	2 (≈ 6.26 µM)	0.5 (≈ 1.57 µM)	8 (≈ 25.1 µM)	8 (≈ 25.1 µM)	8 (≈ 25.1 µM)	2 (≈ 6.26 µM)	Activity (Enterococcus faecalis [9]): inactive
Nc1ccc(S(=O)(=O)Nc2nccc(-n3cncn3)n2)cc1	512 (≈ 1610 µM)	256 (≈ 807 µM)	256 (≈ 807 µM)	128 (≈ 403 µM)	32 (≈ 101 µM)	64 (≈ 202 µM)	32 (≈ 101 µM)	128 (≈ 403 µM)	128 (≈ 403 µM)	256 (≈ 807 µM)	4 (≈ 12.6 µM)	MIC (Candida albicans [11]): 8 µg/mL (≈ 25.2 µM)
Nc1ccc(S(=O)(=O)Nc2nccc(-n3ccnc3)n2)cc1	128 (≈ 405 µM)	256 (≈ 809 µM)	128 (≈ 405 µM)	256 (≈ 809 µM)	256 (≈ 809 µM)	128 (≈ 405 µM)	256 (≈ 809 µM)	64 (≈ 202 µM)	32 (≈ 101 µM)	256 (≈ 809 µM)	128 (≈ 405 µM)	
Nc1ccc(S(=O)(=O)Nc2nccc(-n3ccc4ccccc43)n2)cc1	32 (≈ 87.6 µM)	4 (≈ 10.9 µM)	1 (≈ 2.74 µM)	32 (≈ 87.6 µM)	32 (≈ 87.6 µM)	8 (≈ 21.9 µM)	1 (≈ 2.74 µM)		2 (≈ 5.47 µM)	32 (≈ 87.6 µM)	8 (≈ 21.9 µM)	viability at 24 h, 64 ug/ml [12]: 70%; Activity (DNA [13]): Active; Activity (Albumin): Active; viability at 24 h, 64 ug/ml [14]: 70%; Activity (DNA [15]): Active; MIC (Candida albicans [11]): 2 to 8 µg/mL (≈ 5.47 to 21.9 µM); Activity (DNA [16]): Active; MIC (Aspergillus fumigatus): 2 to 8 µg/mL (≈ 5.47 to 21.9 µM); Activity (DNA [17]): Active; Activity (Enterococcus faecalis [18]): Active; Activity (Enterococcus faecalis [9]): Active; Activity (Enterococcus faecalis [19]): >3 log10CFU/ml; MIC (Candida tropicalis): 2 to 8 µg/mL (≈ 5.47 to 21.9 µM)
CCc1nccn1-c1ccnc(NS(=O)(=O)c2ccc(N)cc2)n1	128 (≈ 372 µM)	128 (≈ 372 µM)	64 (≈ 186 µM)	128 (≈ 372 µM)	64 (≈ 186 µM)	64 (≈ 186 µM)	128 (≈ 372 µM)	64 (≈ 186 µM)	128 (≈ 372 µM)	512 (≈ 1490 µM)	128 (≈ 372 µM)	
CCCc1nccn1-c1ccnc(NS(=O)(=O)c2ccc(N)cc2)n1	8 (≈ 22.3 µM)	64 (≈ 179 µM)	64 (≈ 179 µM)	16 (≈ 44.6 µM)	64 (≈ 179 µM)	8 (≈ 22.3 µM)	128 (≈ 357 µM)	32 (≈ 89.3 µM)	16 (≈ 44.6 µM)	128 (≈ 357 µM)	128 (≈ 357 µM)	MIC (Candida albicans [20]): 4 µg/mL (≈ 11.2 µM)
Cc1nccn1-c1ccnc(NS(=O)(=O)c2ccc(N)cc2)n1	256 (≈ 775 µM)	256 (≈ 775 µM)	128 (≈ 387 µM)	128 (≈ 387 µM)	512 (≈ 1550 µM)	256 (≈ 775 µM)	256 (≈ 775 µM)	256 (≈ 775 µM)	128 (≈ 387 µM)	256 (≈ 775 µM)	128 (≈ 387 µM)	
